Data as given in PMC4464950 (Dalton transactions (Cambridge, England : 2003), 2015).

What was measured:
RNase A = biological target: T1, RNase A (Bos taurus, UniProt P61823); test: ESI-MS metallodrug-protein interaction, RNase; type: binding; conditions: 3:1 metal/protein, 24 h RT, 20 mM ammonium acetate pH 6.8
T1 sequence (P61823 27-150): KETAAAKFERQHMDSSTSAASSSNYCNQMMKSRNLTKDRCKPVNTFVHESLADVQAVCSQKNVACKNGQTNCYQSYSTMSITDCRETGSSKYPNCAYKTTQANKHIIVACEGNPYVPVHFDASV
In short: (§1)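 Each protein (100 µM) in 20 mM ammonium acetate, pH 6.8, was mixed with test compound at a 3:1 metal/protein ratio and held 24 h at RT. Samples were diluted 20-fold with water and infused directly at 5 µl/min into an ESI Orbitrap (spray 3.1 kV, capillary 45 V, 220 °C, resolution 100,000 at m/z 400). Monoisotopic and average masses were obtained by deconvolution.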

plasmid (pBR322) DNA = test: Electrophoresis mobility shift assay with plasmid DNA; type: binding; conditions: metal/DNAbp ratios 0.25-2.0; 37 °C, 20 h
In short: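 pBR322 plasmid DNA (20 µg/mL) in 5 mM Tris/HCl, 50 mM NaClO4, pH 7.39, was incubated with test compound at metal complex:DNA bp ratios of […], 37 °C, 20 h, in the dark. Free DNA and cisplatin-treated DNA served as controls. Samples ran on 1% agarose in TAE, 80 V for 1.5 h, then were GelRed-stained 30 min.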

cytochrome c = cytochrome c (Equus caballus, UniProt P00004); test: ESI-MS metallodrug-protein interaction, cytochrome c; type: binding; conditions: 3:1 metal/protein, 24 h RT, 20 mM ammonium acetate pH 6.8
In short: as §1

[1] = test system: HCT116 (colon carcinoma) cells; test: Trypan blue exclusion cell growth inhibition, HCT116; type: cell-based, human
In short: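 HCT116 cells were grown in RPMI 1640 + 10% FBS at 37 °C, humidified 5% CO2, and seeded at 1 × 10⁴ cells/well with test compound. After 48 h, cells were mixed 1:1 with 0.4% trypan blue and counted on a haemocytometer, in triplicate. Points are means of four samples over three experiments. IC50/IC75/IC90 came from sigmoidal fits. Selectivity = IC50 in […] ÷ IC50 in cancer cells.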

Sequence of cytochrome c (P00004 whole entry): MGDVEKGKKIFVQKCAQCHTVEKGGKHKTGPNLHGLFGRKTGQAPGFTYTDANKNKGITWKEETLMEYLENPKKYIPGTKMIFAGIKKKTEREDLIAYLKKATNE

## Cc1ccc(C(C)C)cc1.Cc1ccc(C(C)C)cc1.[Cl][Ru][Cl].[Cl][Ru][Cl] [a (Ru), [Ru(p-cymene)Cl(µ-Cl)]2]
RNase A
  Interaction with RNase (ESI-MS adducts): protein binding of a Ru(p-cymene) fragment
Plasmid (pBR322) DNA
  Effect on mobility of supercoiled form (Form I) of plasmid DNA: did not affect the mobility
Cytochrome c
  Interaction with cytochrome c (ESI-MS adducts): protein binding of a Ru(p-cymene) fragment
[1]; 48 h incubation, compounds dissolved in DMSO (1%), Trypan blue
  IC75 HCT116: 313.3 ± 7.1 µM
[1]; IC50 normal cells divided by IC50 cancer cells
  Calculated tumour selectivity (IC50 L929/IC50 HCT116): 3.3
